Bounds are passed on as bounds.

Series [1] relates to Mus musculus. Briefly: Ratio of LD50 for CF1 mouse to ED50 for antiarrhythmic activity in CF1 mouse. Set-up: species or system Heart.
A short description of series [2]: Acute toxicity in ip dosed CF1 mouse. Format: organism-based. The note with it: in vivo.
Series [3] relates to Mus musculus. Briefly: Antiarrhythmic activity in ip dosed CF1 mouse assessed as protection against chloroform-induced ventricular fibrillation. The note with it: CF1, Heart. The class given is functional. The essentials:
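Adult female CF1 mice; protection against ventricular fibrillation provoked by chloroform exposure, used as the first screen of antiarrhythmic activity.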

Series [4] can be described thus: Antiarrhythmic activity in New Zealand rabbit left atrium assessed as reduction in maximum following frequency (MFF). Format: functional, Oryctolagus cuniculus, Cardiac atrium. The essentials: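 Left atria from male New Zealand white rabbits, mounted in Krebs-Henseleit buffer at 35 °C and aerated with 95% O2-5% CO2. Driven by 10-ms square-wave pulses at five times threshold voltage. Control maximum following frequency (MFF) was determined first, then MFF reduction at 1, 3, 13, 33 and 133 μM. ED25 (concentration reducing MFF to 75% of control) was estimated from dose-response curves.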

Series [5] in a line: Toxicity in New Zealand rabbit assessed as reduction in force of left atrial contraction. Format: tissue-based, Oryctolagus cuniculus, Cardiac atrium.
A short description of series [6]: Ratio of ED25 for reduction in force of left atrial contraction in New Zealand rabbit to ED25 for reduction in maximum following frequency in New Zealand rabbit left atrium. Set-up: species or system Oryctolagus cuniculus, Cardiac atrium.

Regarding `CCCCN1CC2CC(C1)CN(C(=O)c1ccc(Cl)cc1)C2.O=C(O)/C=C/C(=O)O`, in the series on Mus musculus [1], the “Ratio LD50/ED50” value is on record as 3.45. The compound further registered an LD50 in series [2] of 463 µmol/kg. Further, the median effective dose (ED50) in the series on Mus musculus [3] came to 134 µmol/kg.
For `COc1cc(C(=O)N2CC3CC(CN(C)C3)C2)cc(OC)c1OC.O=C(O)/C=C/C(=O)O`, the “Ratio LD50/ED50” value in the series with Mus musculus [1] is listed as 3.91. Also, the 50% lethal dose (LD50) in series [2] worked out at 535 µmol/kg. In addition, in the series on Mus musculus [3], the 50% effective dose (ED50) was determined as 137 µmol/kg.
As for `COc1ccc(C(=O)N2CC3CC(CN(C)C3)C2)cc1.O=C(O)/C=C/C(=O)O`, the “Ratio LD50/ED50” value in the series with Mus musculus [1] came out at 5.93. For the same compound, the LD50 in series [2] was determined as 463 µmol/kg. The ED50 in the series with Mus musculus [3] amounted to 78 µmol/kg. The ED25 is 500 µM in series [4] and > 400 µM in series [5].
Consider `CC(C)N(CCC(C(N)=O)(c1ccccc1)c1ccccn1)C(C)C` (stereo not given) [DISOPYRAMIDE], for which the “Ratio LD50/ED50” value in the series on Mus musculus [1] is 5.77. The same compound returned a median lethal dose (LD50) in series [2] of 517 µmol/kg. In the series on Mus musculus [3], the median effective dose (ED50) turned out to be 90 µmol/kg. The ED25 came to 18 µM in series [4] and 56 µM in series [5]. For the same compound, in series [6], the Ratio is on record as 3.11.
In the case of `CN1CC2CC(C1)CN(C(=O)c1ccccc1)C2.O=C(O)/C=C/C(=O)O`, the “Ratio LD50/ED50” value in the series on Mus musculus [1] came out at 7.29. The 50% lethal dose (LD50) in series [2] is 621 µmol/kg. In the series on Mus musculus [3], the median effective dose (ED50) worked out at 85 µmol/kg. In addition, the ED25 in series [4] was 400 µM; in series [5] it was > 400 µM.
For `CCCCN1CC2CC(C1)CN(C(=O)c1ccccc1)C2.Cl`, the “Ratio LD50/ED50” value with Mus musculus [1] amounted to 2.07. The compound also showed a median lethal dose (LD50) in series [2] of 500 µmol/kg. In the series with Mus musculus [3], the ED50 was 242 µmol/kg.
In the case of `CN1CC2CC(C1)CN(C(=O)c1ccc(Cl)cc1)C2.O=C(O)/C=C/C(=O)O`, the “Ratio LD50/ED50” value in the series with Mus musculus [1] is given as 10.89. The median lethal dose (LD50) in series [2] came to 535 µmol/kg. For the same compound, the ED50 with Mus musculus [3] was 49 µmol/kg. Besides, the ED25 in series [4] was 110 µM; in series [5], 400 µM. Besides, the Ratio in series [6] came out at 3.64.
In the case of `CCCCN1CC2CC(C1)CN(C(=O)c1ccc(Cl)c(Cl)c1)C2.O=C(O)/C=C/C(=O)O`, the “Ratio LD50/ED50” value in the series on Mus musculus [1] is 2.71. Besides, in series [2], the LD50 was 605 µmol/kg. Also, in the series with Mus musculus [3], the ED50 turned out to be 223 µmol/kg.
On to `CCCCN1CC2CC(C1)CN(C(=O)c1ccc(OC)cc1)C2.O=C(O)/C=C/C(=O)O`, for which, in the series with Mus musculus [1], the “Ratio LD50/ED50” value amounted to 4.6. This compound had an LD50 in series [2] of 488 µmol/kg. In addition, the ED50 in the series on Mus musculus [3] was found to be 106 µmol/kg.
The like results for `CN1CC2CC(C1)CN(C(=O)c1ccc(Cl)c(Cl)c1)C2.O=C(O)/C=C/C(=O)O` were, in that order, 1.05, 492 µmol/kg and 470 µmol/kg.

As usually defined, the LD50 is the dose at which mortality reaches 50%. Read a low LD50 as a more toxic substance. For orientation: ED50 means the dose at which the effect has come halfway, by size or by number of responders.
